How the values were obtained:
Cannabinoid receptor 2 [1] = molecular target: T1, Cannabinoid receptor 2 (Homo sapiens, UniProt P34972); assay: Displacement of [3H]CP-55940 from human CB2 receptor expressed in CHO cells; assay type: cell-based; design: concentration or dose not given beside the values
Method in brief: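 Competitive radioligand binding on membranes from CHO cells expressing hCB2, with [3H]-CP-55,940 as tracer. Compounds were first screened at 10 µM. Ki at CB2 was then determined for those displacing more than 60% of specific binding.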

Cannabinoid receptor 2 [2] = molecular target: T1, Cannabinoid receptor 2; assay: Inhibition of human CB2 receptor expressed in CHO cells; assay type: cell-based
Cannabinoid receptor 2 [3] = molecular target: T1, Cannabinoid receptor 2; assay: Activity at human CB2 receptor expressed in CHO cells assessed as stimulated [35S]GTP-gamma-S binding relative to control; assay type: functional, cell-based; design: concentration or dose not given beside the values

T1 sequence (P34972 whole entry): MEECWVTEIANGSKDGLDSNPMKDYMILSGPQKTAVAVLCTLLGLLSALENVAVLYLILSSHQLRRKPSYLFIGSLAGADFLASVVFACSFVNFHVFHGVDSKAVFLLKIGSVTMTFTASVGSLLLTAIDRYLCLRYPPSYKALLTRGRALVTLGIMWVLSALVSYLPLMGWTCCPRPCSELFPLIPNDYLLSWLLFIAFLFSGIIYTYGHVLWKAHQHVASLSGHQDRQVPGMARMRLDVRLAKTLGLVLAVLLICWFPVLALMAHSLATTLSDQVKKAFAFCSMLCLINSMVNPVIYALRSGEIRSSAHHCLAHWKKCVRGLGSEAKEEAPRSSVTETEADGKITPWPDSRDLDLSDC

Row | SMILES | Activity (Cannabinoid receptor 2 [1]) | Ki (Cannabinoid receptor 2 [2]) | Activity (Cannabinoid receptor 2 [3])
1 | CC12CC3CC(C)(C1)CC(NC(=O)c1cn(CCc4ccccc4)c4ccccc4c1=O)(C3)C2 | 95.8% | 333 nM | 141%
2 | O=C(c1cn(CCC2CCCCC2)c2ccccc2c1=O)c1cccc2ccccc12 | 78.5% | 1670 nM | 
3 | O=C(c1cn(CCN2CCOCC2)c2ccccc2c1=O)c1cccc2ccccc12 | 46.1% |  | 
4 | CCCCCn1cc(NC(=O)C23CC4CC(CC(C4)C2)C3)c(=O)c2ccccc21 | 99.9% | 25.5 nM | 120%
5 | CCCCCn1c(C)c(C(=O)NC(C)c2cccc3ccccc23)c(=O)c2ccccc21 (single isomer, unassigned; (-)) | 70.4% | > 3000 nM | 
6 | CCCCCn1cc(C(=O)NC23CC4CC(C)(CC(C)(C4)C2)C3)c(=O)c2cccc(Cl)c21 | 98.7% | 27.4 nM | 187%
7 | O=C(c1cn(CCc2ccccc2)c2ccccc2c1=O)c1cccc2ccccc12 | 56.8% |  | 
8 | CCCCCn1cc(C(=O)NC2CCCc3ccccc32)c(=O)c2cc(Cl)ccc21 (racemic) [listing 1 of 2 here] |  | 506 nM | 
9 | O=C(c1cn(CCCc2ccccc2)c2ccccc2c1=O)c1cccc2ccccc12 | 80.4% | > 2000 nM | 
10 | CCCCCn1c(-c2ccccc2)c(C(=O)NC23CC4CC(C)(CC(C)(C4)C2)C3)c(=O)c2ccccc21 | 97.2% | 119 nM | 27.1%
11 | CCCCCn1cc(C(=O)NC(C)C23CC4CC(CC(C4)C2)C3)c(=O)c2ccc(Cl)cc21 (racemic) [listing 1 of 2 here] | 102% |  | 56.3%
12 | CCCCCn1cc(C(=O)c2ccccc2)c(=O)c2ccccc21 | 94.5% | 446 nM | 
13 | CCCCCn1cc(C(=O)NC(C)C23CC4CC(CC(C4)C2)C3)c(=O)c2ccc(Cl)cc21 (single isomer, unassigned; (+)) [listing 1 of 2 here] | 92.9% |  | 42.7%
14 | CCCCCCC(C)(C)c1ccc(C2CC(O)CC[C@H]2CCCO)c(O)c1 (single isomer, unassigned) |  |  | 230%
15 | CCCCCn1cc(C(=O)NC2CCCc3ccccc32)c(=O)c2ccccc21 (single isomer, unassigned; (-)) [listing 1 of 2 here] |  | 1010 nM | 
16 | CC12CC3CC(C)(C1)CC(NC(=O)c1cn(CCCc4ccccc4)c4ccccc4c1=O)(C3)C2 | 101% | 160 nM | 98.8%
17 | O=C(c1cn(Cc2ccc(Br)cc2)c2ccccc2c1=O)c1cccc2ccccc12 | 93.7% | 966 nM | 
18 | CCCCn1cc(C(=O)c2ccc(OC)cc2)c(=O)c2ccccc21 | < 10% |  | 
19 | CCCCCn1cc(C(=O)c2c3ccccc3cc3ccccc23)c(=O)c2ccccc21 | 76.5% | 1500 nM | 
20 | CC12CC3CC(C)(C1)CC(NC(=O)c1cn(Cc4ccc(Cl)cc4)c4ccccc4c1=O)(C3)C2 | 48.1% |  | 
21 | CCCCCn1cc(C(=O)c2ccc(OC)cc2)c(=O)c2ccccc21 | 46.9% |  | 
22 | O=C(c1cn(Cc2ccc(Cl)cc2)c2ccccc2c1=O)c1cccc2ccccc12 | 96.5% | 1120 nM | 
23 | CCCCCn1cc(C(=O)NC23CC4CC(C)(CC(C)(C4)C2)C3)c(=O)c2cccnc21 | 102% | 23.5 nM | 124%
24 | CCCCCn1cc(C(=O)NC2CCCc3ccccc32)c(=O)c2cc(Cl)ccc21 (single isomer, unassigned; (+)) [listing 1 of 2 here] | 92.8% |  | 124%

Row | SMILES | Activity (Cannabinoid receptor 2 [1]) | Ki (Cannabinoid receptor 2 [2]) | Activity (Cannabinoid receptor 2 [3])
25 | CCCCCn1cc(C(=O)NC(C)C23CC4CC(CC(C4)C2)C3)c(=O)c2ccc(Cl)cc21 (single isomer, unassigned; (+)) [listing 2 of 2 here] |  | 265 nM | 
26 | CCCCCn1cc(C(=O)NC23CC4CC(C)(CC(C)(C4)C2)C3)c(=O)c2cnccc21 | 95% | 30.9 nM | 136%
27 | CCCCCn1cc(CNCC2CCCc3ccccc32)c(=O)c2ccccc21 (racemic) | 63.9% | > 4000 nM | 
28 | CCCCCn1cc(C(=O)NC23CC4CC(C)(CC(C)(C4)C2)C3)c(=O)c2cc(Cl)ccc21 | 86.7% | 54.6 nM | 49.6%
29 | CCCCCn1cc(C(=O)NC23CC4CC(C)(CC(C)(C4)C2)C3)c(=S)c2ccccc21 | 95.7% | 18.2 nM | 65.6%
30 | CCCCCn1c(C)c(C(=O)NC(C)c2ccccc2)c(=O)c2ccccc21 (single isomer, unassigned; (-)) | 91.7% | 663 nM | 186%
31 | CCCCCn1cc(C(=O)NC2CCCc3ccccc32)c(=O)c2cc(Cl)ccc21 (racemic) [listing 2 of 2 here] | 98.2% |  | 98.5%
32 | CC12CC3CC(C)(C1)CC(NC(=O)c1cn(CCC4CCCCC4)c4ccccc4c1=O)(C3)C2 | 38.8% |  | 157%
33 | CCCCCn1cc(C(=O)NC(C)C23CC4CC(CC(C4)C2)C3)c(=O)c2cc(Cl)ccc21 (racemic) [listing 1 of 2 here] | 81.8% |  | 97.3%
34 | CCCCCn1cc(C(=O)NC(C)C23CC4CC(CC(C4)C2)C3)c(=O)c2ccc(Cl)cc21 (racemic) [listing 2 of 2 here] |  | 41.1 nM | 
35 | CCCCCn1nc(C(=O)NC23CC4CC(C)(CC(C)(C4)C2)C3)c(=O)c2ccccc21 | 94.6% | 93 nM | 109%
36 | CCCCCn1cc(C(=O)NC(C)C23CC4CC(CC(C4)C2)C3)c(=O)c2cc(Cl)ccc21 (racemic) [listing 2 of 2 here] |  | 222 nM | 
37 | O=C(c1c[nH]c2ccccc2c1=O)c1cccc2ccccc12 | 31% |  | 
38 | CCCCCn1cc(C(=O)NC(C)C23CC4CC(CC(C4)C2)C3)c(=O)c2ccccc21 (stereo in doubt; 24) [listing 1 of 2 here] |  | 14 nM | 
39 | CCCCCn1cc(C(=O)c2ccc3ccccc3c2)c(=O)c2ccccc21 | 74.3% | 1290 nM | 
40 | CCCCCn1c(-c2ccccc2)c(C(=O)NC23CC4CC(CC(C4)C2)C3)c(=O)c2ccccc21 | 94.9% | 338 nM | 26.5%
41 | CCCCCn1cc(NC(=O)CCc2ccccc2)c(=O)c2ccccc21 | 83.4% | 1130 nM | 183%
42 | CCCCCn1cc(C(=O)NC(C)C23CC4CC(CC(C4)C2)C3)c(=O)c2ccccc21 (single isomer, unassigned; (+)) [listing 1 of 2 here] | 64.3% |  | 172%
43 | CCCC(C)(C)c1ccc2c(c1)OC(C)(C)[C@@H]1CC=C(C)C[C@@H]21 |  |  | 201%
44 | CCCCCn1cc(CNC23CC4CC(CC(C4)C2)C3)c(=O)c2ccccc21 | 81.3% | 1670 nM | 
45 | CCCCCn1cc(C(=O)NC(C)C23CC4CC(CC(C4)C2)C3)c(=O)c2cc(Cl)ccc21 (single isomer, unassigned; (+)) [listing 1 of 2 here] | 97.2% |  | 76.7%
46 | CCCCn1cc(C(=O)c2cccc3ccccc23)c(=O)c2ccccc21 | 77.7% | 1550 nM | 
47 | CCCCCn1cc(C(=O)NC(C)C23CC4CC(CC(C4)C2)C3)c(=O)c2ccccc21 (stereo in doubt; 24) [listing 2 of 2 here] | 101% |  | 175%
48 | CCCCCn1cc(C(=O)NC(C)C23CC4CC(CC(C4)C2)C3)c(=O)c2cc(Cl)ccc21 (single isomer, unassigned; (-)) [listing 1 of 2 here] |  | 235 nM | 

Row | SMILES | Activity (Cannabinoid receptor 2 [1]) | Ki (Cannabinoid receptor 2 [2]) | Activity (Cannabinoid receptor 2 [3])
49 | CCCCCn1cc(C(=O)NC(C)C23CC4CC(CC(C4)C2)C3)c(=O)c2cc(Cl)ccc21 (single isomer, unassigned; (+)) [listing 2 of 2 here] |  | 144 nM | 
50 | O=C(c1cn(Cc2ccccc2)c2ccccc2c1=O)c1cccc2ccccc12 | 100% | 656 nM | 
51 | CCCCCn1cc(C(=O)NC(C)C23CC4CC(CC(C4)C2)C3)c(=O)c2ccc(Cl)cc21 (single isomer, unassigned; (-)) [listing 1 of 2 here] |  | 26.1 nM | 
52 | O=C(NCCc1ccccc1)c1cn(CCN2CCOCC2)c2ccccc2c1=O | 46.7% |  | 
53 | O=C(NC12CC3CC(CC(C3)C1)C2)c1cn(CCN2CCOCC2)c2ccccc2c1=O | 101% | 152 nM | 
54 | CC(NC(=O)c1cn(CCN2CCOCC2)c2ccccc2c1=O)c1ccccc1 (single isomer, unassigned; (-)) | 66.5% | < 2000 nM | 
55 | CCCCCCn1cc(C(=O)c2cccc3ccccc23)c(=O)c2ccccc21 | 89.5% | 582 nM | 
56 | CCCCCn1cc(C(=O)c2ccc3cc(OC)ccc3c2)c(=O)c2ccccc21 | 44.1% |  | 
57 | CCCCCn1cc(C(=O)NC(C)C23CC4CC(CC(C4)C2)C3)c(=O)c2ccccc21 (racemic) [listing 1 of 2 here] |  | 28.5 nM | 
58 | CCCCCn1cc(CNCCc2ccccc2)c(=O)c2ccccc21 | 25.9% | > 4000 nM | 
59 | CCCCCn1cc(C(=O)NC2CCCc3ccccc32)c(=O)c2ccccc21 (single isomer, unassigned; (+)) [listing 1 of 2 here] |  |  | 183%
60 | CCCCCn1c(C)c(C(=O)NCCc2ccccc2)c(=O)c2ccccc21 | 57.3% |  | 
61 | CCCCCn1cc(C(=O)NC(C)C23CC4CC(CC(C4)C2)C3)c(=O)c2ccccc21 (single isomer, unassigned; (+)) [listing 2 of 2 here] |  | 202 nM | 
62 | CCCCCn1cc(C(=O)NC(C)C23CC4CC(CC(C4)C2)C3)c(=O)c2ccccc21 (racemic) [listing 2 of 2 here] | 99.1% |  | 156%
63 | CCCCCn1cc(C(=O)NC2CCCc3ccccc32)c(=O)c2ccccc21 (single isomer, unassigned; (+)) [listing 2 of 2 here] |  | 41.7 nM | 
64 | CCCCCn1cc(C(=O)NC2CCCc3ccccc32)c(=O)c2cc(Cl)ccc21 (single isomer, unassigned; (+)) [listing 2 of 2 here] |  | 121 nM | 
65 | CCCCCn1cc(C(=O)NC(C)C23CC4CC(CC(C4)C2)C3)c(=O)c2cc(Cl)ccc21 (single isomer, unassigned; (-)) [listing 2 of 2 here] | 87.7% |  | 86.1%
66 | CCCCCn1cc(C(=O)NC2CCCc3ccccc32)c(=O)c2ccccc21 (single isomer, unassigned; (-)) [listing 2 of 2 here] | 90.9% |  | 
67 | CCCCCCn1cc(C(=O)c2ccc(OC)cc2)c(=O)c2ccccc21 | 68.8% | > 2000 nM | 
68 | CC12CC3CC(C)(C1)CC(NC(=O)c1cn(Cc4ccc(Br)cc4)c4ccccc4c1=O)(C3)C2 | 30.5% |  | 
69 | CCCCCn1cc(C(=O)NC(C)C23CC4CC(CC(C4)C2)C3)c(=O)c2ccc(Cl)cc21 (single isomer, unassigned; (-)) [listing 2 of 2 here] | 102% |  | 53.5%
70 | CCCCCn1c(C)c(C(=O)NC(C)c2ccc3ccccc3c2)c(=O)c2ccccc21 (single isomer, unassigned; (-)) | 62.6% | > 2000 nM | 
71 | CCCCCn1cc(C(=O)c2ccc3c(c2)COC3)c(=O)c2ccccc21 | 70.2% | > 2000 nM | 

Source: ChEMBL document CHEMBL1137569, “Pharmacomodulations around the 4-oxo-1,4-dihydroquinoline-3-carboxamides, a class of potent CB2-selective cannabinoid receptor ligands: consequences in receptor affinity and functionality” (J Med Chem, 2007)
